Screening results as filed in PubChem BioAssay.
Hsp70 activator = switches on Hsp70 transcription | HeLa Hsp70 promoter luciferase reporter, luminescence; scaled: vehicle 0, proteasome-inhibitor control 100% | activation, % at 10 µM | 200,000 tested, 0.04% active;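 active means activation above the mean across all tested compounds plus 3 SD, cutoff set per campaign, cut at about 5.5% in these data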;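 further: 100% = MG132 at 30 µM as the positive control and 0% = DMSO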
HSF1 inhib = HSF1 inhibition | NIH3T3-HGL HSE-luciferase, MG132-induced, luminescence 8 h; hits give low values | activity change, negative = inhibition, % at 7.5 µM (by protocol) | 300,000 tested, 0.77% active | AID 2098;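 active means more than half of replicate wells show activity change below -50%, luminescence cut by over half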;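 further: luciferase reports HSF-1 transcriptional activity via heat shock element; 0% = median of DMSO wells and -100% = zero luminescence signal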
HSP90 refold inh = inhibitors of HSP90 luciferase refolding in rabbit reticulocyte lysate; luciferase refolding luminescence, 3 h; inhibition, % at 5.6 µM; 290,000 tested, 0.91% active; AID 1789;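 active means inhibition above the screen-wide mean plus 3 SD, computed separately per campaign, cut at about 16% in these data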;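 further: 0% = DMSO wells and 100% = 60 µM geldanamycin wells; inhibitors lower the luminescence because luciferase stays unfolded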
HSF-1 act = increases HSF-1 driven luciferase reporter signal; NIH3T3-HGL HSF-1 luciferase reporter, MG132, 8 h; 100% = twice DMSO control signal; activation, % at 9 µM; 300,000 tested, 1.7% active;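 active means mean replicate activation of at least 50% with a set share of replicates each reaching 50%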;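 further: 0% = median of the neutral control wells and 100% = twice that signal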
HKDC1 inhibitor = HKDC1 (human) hexokinase inhibition | recombinant HKDC1, G6PDH/diaphorase resazurin coupled fluorescence | inhibition, % at 20 µM | 340,000 tested, 0.16% active | AID 493160;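 active means inhibition above about 35% when tested at 20 µM, limit read from the data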;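 further: plate controls were DMSO wells with enzyme for no effect and DMSO wells lacking enzyme for full effect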
Target sequence (Q2TB90 whole entry, looked up): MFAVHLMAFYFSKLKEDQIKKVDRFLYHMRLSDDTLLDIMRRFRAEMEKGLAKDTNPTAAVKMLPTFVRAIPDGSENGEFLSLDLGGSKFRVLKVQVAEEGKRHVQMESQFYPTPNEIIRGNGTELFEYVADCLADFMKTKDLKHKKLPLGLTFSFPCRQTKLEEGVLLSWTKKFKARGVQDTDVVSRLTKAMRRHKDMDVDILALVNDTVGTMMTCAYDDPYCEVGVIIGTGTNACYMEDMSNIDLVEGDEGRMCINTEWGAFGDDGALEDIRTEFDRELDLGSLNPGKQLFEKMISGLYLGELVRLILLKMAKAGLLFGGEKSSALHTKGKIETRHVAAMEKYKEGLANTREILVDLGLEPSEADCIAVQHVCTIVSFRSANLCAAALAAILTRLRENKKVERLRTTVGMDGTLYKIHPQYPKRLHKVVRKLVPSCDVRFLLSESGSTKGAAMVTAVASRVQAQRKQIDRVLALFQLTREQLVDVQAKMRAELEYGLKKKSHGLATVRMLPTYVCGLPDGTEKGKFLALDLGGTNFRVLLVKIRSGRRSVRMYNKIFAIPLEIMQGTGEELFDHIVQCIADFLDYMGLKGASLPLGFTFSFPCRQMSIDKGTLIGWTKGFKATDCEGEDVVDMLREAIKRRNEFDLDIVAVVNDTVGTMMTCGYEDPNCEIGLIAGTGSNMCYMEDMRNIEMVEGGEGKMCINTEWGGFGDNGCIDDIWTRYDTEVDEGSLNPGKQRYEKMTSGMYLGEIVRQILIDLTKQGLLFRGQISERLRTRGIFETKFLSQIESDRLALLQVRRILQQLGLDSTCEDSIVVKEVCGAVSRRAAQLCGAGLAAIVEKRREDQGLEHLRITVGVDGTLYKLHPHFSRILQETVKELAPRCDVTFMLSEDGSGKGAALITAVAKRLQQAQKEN
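System: Recombinant HKDC1 hexokinase | Amount: HKDC1 at 5 µg/mL | Reagent: Glucose with 1 mM ATP | Doses: Single 20 µM dose | Incubation: Reaction time 90 min, room temperature, protected from light | Signal: Coupled resazurin fluorescence, excitation 525 nm, emission 613 nm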
TbHK1 inh = T. brucei hexokinase 1 inhibition; recombinant TbHK1, G6PDH-coupled NADH A340; inhibition, % at 10 µM; 220,000 tested, 0.11% active; AID 1430;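 active means inhibition of 50% or more in the single-dose primary screen; inactive means inhibition below 50%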
Numbers without * were called inactive; · = no result shown. In the library only some 3.1% were active in any assay of this set; here they are far more common.

SMILES	Hsp70 activator	HSF1 inhib	HSP90 refold inh	HSF-1 act	HKDC1 inhibitor	TbHK1 inh
O=C(O)c1ccc(CN2C(=O)c3cccc4c([N+](=O)[O-])ccc(c34)C2=O)cc1	·	-83.5*	4.2	-82.0	14.8	·
CCNc1nc(SC(C)C(=O)Nc2ccccc2)nc(N2CCOCC2)n1 (centres undefined)	0.2	-1.1	2.6	4.3	4.3	3.9
C=CCOC(=O)c1ccc(-n2cncn2)nc1	0.0	-2.9	-0.8	3.3	-5.6	-4.1
CSc1ccc(C2C(C(=O)c3ccco3)=C(O)C(=O)N2c2nnc(SC)s2)cc1 (centres undefined)	·	17.4	7.3	37.0	12.4	·
Cc1ccc2[nH]c3c(c2c1)CN(C(C)C)CC3	·	-3.2	16.3*	-16.6	1.6	·
Cc1ccc(NC(=O)c2sc(N)nc2-c2ccc([N+](=O)[O-])cc2)cc1C	·	23.3	5.2	42.4	-7.1	-5.2
COc1ccc(C(CNC(=O)C(C)Sc2ccccc2)N2CCOCC2)cc1 (centres undefined)	·	·	·	·	-5.8	·
NNC(=O)CNC(=O)CNS(=O)(=O)c1ccccc1	-0.4	-77.8*	-1.3	-83.3	6.9	3.2
CC1(C)CC(=O)C(C(c2cccnc2)C2C(=O)CC(C)(C)CC2=O)C(=O)C1	-0.1	-89.5*	-3.1	-91.8	-7.4	11.3
Cc1cc(Cl)c2oc(C(=O)N3CCN(c4cccc(C)n4)CC3)c(C)c2c1	·	37.9	-1.4	72.7*	-0.9	·
O=C(COc1ccccc1)Nc1nnc(S(=O)(=O)N2CCCCCC2)s1	·	-71.0*	1.2	-77.6	2.0	·
COC(=O)CCN1CCc2cc(N=Nc3ccc([N+](=O)[O-])cc3)ccc21	·	-63.2*	0.3	-58.3	-0.4	-13.3
CCOc1ccccc1NC(=O)Cn1c(=O)oc2cc(Cl)ccc21	·	6.2	-0.5	-10.4	5.9	·
COc1cccc(/C=N/NC(=O)c2cnccn2)c1	0.1	-75.7*	-3.5	-82.0	-10.4	-16.1
Cc1ccc(SCC(=O)N2CCc3ccccc32)cc1	0.5	75.6	-5.7	80.3*	6.2	1.1
CC(=O)c1ccc(NC(=O)C2CCN(S(=O)(=O)c3cccc4cccnc34)CC2)cc1	-0.2	-62.2*	-0.2	-69.0	-3.6	-2.4
Cn1cccc1C(=O)NNC(=O)COc1ccccc1Cl	·	·	·	·	-3.5	·
Cc1cccc(C)c1NC(=O)CN(C)C(=O)C1CC(=O)N(c2cccc3ccccc23)C1 (centres undefined)	·	·	·	·	-1.5	·
COc1cccc(N2CCN(S(=O)(=O)c3cc4c(cc3C)N(C)CCO4)CC2)c1	·	34.4	1.6	54.7*	-1.2	·
COc1ccc2nc(NC(=O)Cc3cccs3)sc2c1	0.3	36.9	1.0	64.6*	4.9	-1.3
CCN(CC)C(=O)c1[nH]cnc1C(=O)NC1CCN(C(=O)OC(C)(C)C)CC1	·	·	·	·	-5.9	·
CC(C)[C@H](NC(=O)c1ccccc1)C(=O)OCC(=O)Nc1ncc(Cl)cc1Cl	·	·	·	·	-8.1	·
COc1ccc(CNC(=O)CN2CCC(NC(=O)c3ccccc3C)CC2)cc1	·	-2.6	-1.1	6.6	0.8	·
O=C(CCCCCNC(=O)N1CCn2c1nc1ccccc12)NCc1ccc(Cl)cc1	·	32.1	-7.0	50.9*	4.8	·
CCCSc1nsc(NC(=O)Nc2ccc(F)cc2F)n1	·	52.9	0.8	68.4*	-1.4	·
SMILES	Hsp70 activator	HSF1 inhib	HSP90 refold inh	HSF-1 act	HKDC1 inhibitor	TbHK1 inh
O=C(Nc1ccn(Cc2ccccc2F)n1)c1ccc(COc2cccc(Br)c2)cc1	-0.3	29.3	10.3	51.5*	6.8	1.8
O=Cc1cccc(OC(=O)c2ccc(Cl)cc2Cl)c1	-0.4	26.6	-1.1	64.1*	·	-3.9
O=[N+]([O-])c1ccc(N2CCc3ccccc3C2)cc1	·	71.4	5.1	72.6*	2.3	·
CCOC(=O)C(C(=O)OCC)C(Nc1ccc(Br)cc1)c1ccccc1 (centres undefined)	0.1	226.7	-2.7	300.8*	11.9	2.1
CCCC1c2ccc(C)n2CCN1C(=O)Nc1ccc(F)cc1 (centres undefined)	0.0	-65.9*	0.8	-76.0	0.2	14.0
CCN(Cc1ccncc1)C(=O)c1ccc(C)c(S(=O)(=O)N2CCCCC2)c1	·	·	·	·	1.9	·
CCc1[nH]nc2c1C1(CCN(C(=O)OCc3ccccc3)CC1)C(C#N)=C(N)O2	-0.1	7.3	-2.3	55.2*	4.0	2.7
CCCc1nc(SCC(=O)Nc2cc(Cl)ccc2OC)c2c(=O)n(C)c(=O)n(C)c2n1	0.4	-63.0*	2.1	-69.9	·	-3.4
